Results from ChEMBL document CHEMBL4261512, “Discovery of novel trimethoxy-ring BRD4 bromodomain inhibitors: AlphaScreen assay, crystallography and cell-based assay” (Medchemcomm, 2017).

Legend:
[1] = target: T1, Bromodomain-containing protein 4 (Homo sapiens, UniProt O60885); test: Inhibition of SGRG-K(Ac)-GG-K(Ac)-GLGK(Ac)-GGA-K(Ac)-RHRKVGG-K(Biotin) binding to N-terminal 6xHis-tagged human BRD4 bromodomain 1 expressed in Escherichia coli BL21 (DE3) at 50 uM preincubated for 10 mins followed by peptide addition and measured after 10 mins by AlphaScreen assay relative to control
Method in brief: (§1)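 AlphaScreen peptide displacement. His-tagged BRD4 BD1 preincubated 10 min at room temperature with compound in buffer (0.1% Triton X-100, 1 mM DTT, 0.1% BSA). Then 25 nM biotinylated tetra-acetylated H4-type peptide added for 10 min, Ni-chelate acceptor beads for 30 min, and streptavidin donor beads for 30 min in subdued light. Alpha signal read; JQ-1 as control. IC50 from four-parameter log-logistic fit.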

MV4-11 [2] = test: Cell cycle arrest in human MV4-11 cells assessed as accumulation at G1 phase after 24 hrs by propidium iodide staining-based flow cytometric method (reference value: 54.50%); format: functional
MV4-11 [3] = test: Cell cycle arrest in human MV4-11 cells assessed as accumulation at S phase after 24 hrs by propidium iodide staining-based flow cytometric method (reference value: 33.52%); format: functional
MV4-11 [4] = test: Cell cycle arrest in human MV4-11 cells assessed as accumulation at G2 phase after 24 hrs by propidium iodide staining-based flow cytometric method (reference value: 11.98%); format: functional
MV4-11 [5] = test: Induction of apoptosis in human MV4-11 cells assessed as early apoptotic cells after 72 hrs by annexin-V-FITC/propidium iodide staining-based flow cytometric method (reference value: 1.64%); format: functional
Method in brief: (§2)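 MV4-11 cells seeded at 3 × 10⁵ in 6-well plates, settled 30 min, then given compound or DMSO for 72 h. Resuspended in 1× binding buffer with Annexin V-FITC for 15 min at room temperature in the dark, then PI added 5 min before flow cytometry. Populations quantified with the instrument software.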

MV4-11 [6] = test: Induction of apoptosis in human MV4-11 cells assessed as late apoptotic cells after 72 hrs by annexin-V-FITC/propidium iodide staining-based flow cytometric method (reference value: 2.14%); format: functional; method in brief: as §2
MV4-11 [7] = test: Induction of apoptosis in human MV4-11 cells assessed as necrotic cells after 72 hrs by annexin-V-FITC/propidium iodide staining-based flow cytometric method (reference value: 0%); format: functional; method in brief: as §2
MV4-11 [8] = test: Induction of apoptosis in human MV4-11 cells assessed as viable cells after 72 hrs by annexin-V-FITC/propidium iodide staining-based flow cytometric method (reference value: 96.2%); format: functional; method in brief: as §2
[9] = target: T1, Bromodomain-containing protein 4; test: Inhibition of SGRG-K(Ac)-GG-K(Ac)-GLGK(Ac)-GGA-K(Ac)-RHRKVGG-K(Biotin) binding to N-terminal 6xHis-tagged human BRD4 bromodomain 1 expressed in Escherichia coli BL21 (DE3) preincubated for 10 mins followed by peptide addition and measured after 10 mins by AlphaScreen assay; method in brief: as §1
MV4-11 [10] = test: Antiproliferative activity against human MV4-11 cells after 3 days by Alamar blue assay; format: functional, cell-based
Method in brief: (§3)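 MV4-11 cells in RPMI 1640 with 10% FBS and 1% Pen/Strep at 37 °C, 5% CO2. Seeded at 1 × 10⁵–3 × 10⁵, settled 30 min, then given graded compound concentrations or DMSO for three or seven days. Alamar Blue added for 3 h at 37 °C; fluorescence read at ex 544/em 590 nm. Viability normalized to control; IC50 fitted from the dose–response.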

MV4-11 [11] = test: Antiproliferative activity against human MV4-11 cells after 7 days by Alamar blue assay; format: functional, cell-based; method in brief: as §3
[12] = target: T1, Bromodomain-containing protein 4; test: Inhibition of BRD4 in human MV4-11 cells assessed as downregulation of Bcl-2 gene expression after 6 hrs by qRT-PCR method; format: cell-based
Method in brief: (§4)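 MV4-11 cells given compound at varied concentrations (10 and 30 μM) for 6 h. Bcl-2, c-Myc and CDK6 transcripts quantified by real-time quantitative PCR relative to untreated control.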

[13] = target: T1, Bromodomain-containing protein 4; test: Inhibition of BRD4 in human MV4-11 cells assessed as downregulation of c-Myc gene expression after 6 hrs by qRT-PCR method; format: cell-based; method in brief: as §4
[14] = target: T1, Bromodomain-containing protein 4; test: Inhibition of BRD4 in human MV4-11 cells assessed as downregulation of CDK6 gene expression after 6 hrs by qRT-PCR method; format: cell-based; method in brief: as §4
[15] = target: T1, Bromodomain-containing protein 4; test: Inhibition of BRD4 in human MV4-11 cells assessed as downregulation of c-Myc protein expression after 6 hrs by Western blot method; format: cell-based
Method in brief: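 MV4-11 cells seeded at 3 × 10⁵ in 6-well plates, settled 30 min, then given graded compound concentrations or DMSO for 6 h. Probed with rabbit anti-c-Myc mAb and HRP-labelled secondary.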

MV4-11 [16] = test: Cell cycle arrest in human MV4-11 cells assessed as accumulation at G1 phase at 50 uM after 24 hrs by propidium iodide staining-based flow cytometric method (reference value: 54.50%); format: functional
MV4-11 [17] = test: Cell cycle arrest in human MV4-11 cells assessed as accumulation at S phase at 50 uM after 24 hrs by propidium iodide staining-based flow cytometric method (reference value: 33.52%); format: functional
MV4-11 [18] = test: Cell cycle arrest in human MV4-11 cells assessed as accumulation at G2 phase at 50 uM after 24 hrs by propidium iodide staining-based flow cytometric method (reference value: 11.98%); format: functional
MV4-11 [19] = test: Induction of apoptosis in human MV4-11 cells assessed as early apoptotic cells at 50 uM after 72 hrs by annexin-V-FITC/propidium iodide staining-based flow cytometric method (reference value: 1.64%); format: functional; method in brief: as §2
MV4-11 [20] = test: Induction of apoptosis in human MV4-11 cells assessed as late apoptotic cells at 50 uM after 72 hrs by annexin-V-FITC/propidium iodide staining-based flow cytometric method (reference value: 2.14%); format: functional; method in brief: as §2
MV4-11 [21] = test: Induction of apoptosis in human MV4-11 cells assessed as necrotic cells at 50 uM after 72 hrs by annexin-V-FITC/propidium iodide staining-based flow cytometric method (reference value: 0%); format: functional; method in brief: as §2
MV4-11 [22] = test: Induction of apoptosis in human MV4-11 cells assessed as viable cells at 50 uM after 72 hrs by annexin-V-FITC/propidium iodide staining-based flow cytometric method (reference value: 96.2%); format: functional; conditions: MV4-11, 72 h, read-out: Activity; method in brief: as §2
[23] = target: T1, Bromodomain-containing protein 4; test: Binding affinity to N-terminal 6xHis-tagged human BRD4 bromodomain 1 expressed in Escherichia coli BL21 (DE3) assessed as change in melting temperature at 100 uM by SYPRO orange dye-based RT-PCR method (reference value: 0 degC)
[24] = target: T1, Bromodomain-containing protein 4; test: Binding affinity to N-terminal 6xHis-tagged human BRD4 bromodomain 1 expressed in Escherichia coli BL21 (DE3) assessed as change in melting temperature at 200 uM by SYPRO orange dye-based RT-PCR method (reference value: 0 degC)
[25] = target: T1, Bromodomain-containing protein 4; test: Binding affinity to N-terminal 6xHis-tagged human BRD4 bromodomain 1 expressed in Escherichia coli BL21 (DE3) assessed as change in melting temperature by SYPRO orange dye-based RT-PCR method

COc1cc(C(=O)Nc2nnc(C)s2)cc(OC)c1OC
inhibition [1]: 90%

COc1cc(C(=O)NCC2CCCO2)cc(OC)c1OC (configuration not stated)
inhibition [1]: 94%

COc1cc2c(cc1-c1c(C)noc1C)ncc1[nH]c(=O)n([C@H](C)c3ccccn3)c12
Activity (MV4-11 [2]): 90.86% | Activity (MV4-11 [3]): 6.36% | Activity (MV4-11 [4]): 2.78% | Activity (MV4-11 [5]): 18.4% | Activity (MV4-11 [6]): 33.1% | Activity (MV4-11 [7]): 0.718% | Activity (MV4-11 [8]): 47.8%

COC(=O)C(CC(C)C)NC(=O)c1cc(OC)c(OC)c(OC)c1 (configuration not stated)
IC50 [9]: 8.5 µM

COc1cc(C(=O)NC2CCCC2)cc(OC)c1OC
inhibition [1]: 90%

COc1cc(C(=O)NCCOc2ccccc2)cc(OC)c1OC
IC50 [9]: 6.6 µM

COc1cc(C(=O)NCCc2cccs2)cc(OC)c1OC
IC50 [9]: 6.4 µM

COc1cc(C(=O)Nc2nccs2)cc(OC)c1OC
IC50 [9]: 4.3 µM

COCc1nnc(NC(=O)c2cc(OC)c(OC)c(OC)c2)s1
IC50 [9]: 11 µM

CCc1nnc(NC(=O)c2cc(OC)c(OC)c(OC)c2)s1
inhibition [1]: 90%

COc1cc(C(=O)Nc2nc(C)cs2)cc(OC)c1OC
inhibition [1]: 96%

COc1cc(C(=O)NCCCn2ccnc2)cc(OC)c1OC
inhibition [1]: 90%

COC(=O)C(CCSC)NC(=O)c1cc(OC)c(OC)c(OC)c1 (configuration not stated)
IC50 [9]: 2.1 µM

CCC(CO)NC(=O)c1cc(OC)c(OC)c(OC)c1 (configuration not stated)
inhibition [1]: 94%

COc1cc(C(=O)Nc2ccnn2C2CCCC2)cc(OC)c1OC
IC50 [9]: 2.01 µM | Activity (MV4-11 [10]): Dose-dependent effect | Activity (MV4-11 [11]): Dose-dependent effect | inhibition [12]: Dose-dependent effect | inhibition [13]: Dose-dependent effect | inhibition [14]: Dose-dependent effect | inhibition [15]: Dose-dependent effect | Activity (MV4-11 [16]): 79.1% | Activity (MV4-11 [17]): 16.83% | Activity (MV4-11 [18]): 16.83% | Activity (MV4-11 [19]): 4.06% | Activity (MV4-11 [20]): 6.86% | Activity (MV4-11 [21]): 0.073% | viability at 50 µM (MV4-11 [22]): 89% | ΔTm [23]: 1.9 °C | ΔTm [24]: 3.31 °C | Activity [25]: Dose-dependent effect
